Source: PubChem
Most compounds without a hit are left out; they make up all but 2% or so of the library.
CaV13 FRET inh = Primary screen for inhibitors of IQ motif and Ca2+-dependent inactivation inhibitor domain binding in CACNA1D, Förster resonance energy transfer in living cells, …; HEK cells, CFP/YFP FRET ICDI-IQ, plate reader, 10 min; percent FRET-ratio fall versus neutral wells; inhibition, % at 12.3 µM; 0.098% of 340,000 active; AID 743397;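 active means mean replicate inhibition of at least 30% and at least 1% of replicates passing that level; inconclusive means only one of the two criteria is met; inactive means neither criterion is met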
XiGFP reactiv = activators of inactive X chromosome reactivation, primary screen, imaging, XiGFP fibroblasts, GFP high-content imaging, set 2 | XiGFP mouse fibroblasts, % GFP-positive cells imaging, 3 d; cells co-treated with 5-aza-dC sensitizer; scaled so ellipticine positive control = 100% | AID 743238, 2013 | activation, % at 7.58 µM | 0.055% of 360,000 active;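 active means mean normalized replicate activation at least 10% and every replicate at or above 10%; inconclusive means only one of the two criteria met; inactive means mean below 10% and not all replicates reach 10%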
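Material: XiGFP fibroblasts, SV40-immortalized. Buffer or medium: DMEM plus 5-aza-dC sensitizer. Compound: single concentration per compound, delivered by pin transfer. Times: 3 days compound exposure. Controls: ellipticine 6 µM.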
CASP6 VEID inh = human caspase-6 inhibitors, primary screen, biochemical, VEID-R110 fluorescence, single point, set 2; purified caspase-6, Z-VEID-R110 cleavage fluorescence; 0.53% of 350,000 active; P55212; inhibition, % at 12.5 µM; AID 686996, 2013;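 active means mean inhibition across replicates at least about 35%, with every replicate also reaching that limit, limit read from the data; inconclusive means only one of the two criteria met; inactive means neither criterion met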
Target sequence (P55212 24-179 limits assumed): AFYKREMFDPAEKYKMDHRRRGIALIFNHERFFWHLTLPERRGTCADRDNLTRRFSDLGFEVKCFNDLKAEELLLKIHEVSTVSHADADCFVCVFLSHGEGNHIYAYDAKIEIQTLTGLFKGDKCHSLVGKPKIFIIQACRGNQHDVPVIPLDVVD
Target sequence (P55212 194-293 limits assumed): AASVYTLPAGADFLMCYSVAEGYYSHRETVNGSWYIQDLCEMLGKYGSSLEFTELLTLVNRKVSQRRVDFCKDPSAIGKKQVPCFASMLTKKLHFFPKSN
DENV2 CPE rescue = inhibitors of DENV2 cytopathic effect, primary screen, cell-based, plate reader, single concentration; DENV2-infected cells, cytopathic effect rescue; CPE inhibition, % at 9.99 µM; 1.7% of 350,000 active; in the data active means CPE inhibition above about 20%, passing the limit was not always enough; inconclusive means no clear call, values can overlap the other calls; tested in BHK-21 cells
FN deposit inh = inhibitors of fibronectin matrix deposition, primary screen, AH1F cells, Alexa488-fibronectin fluorescence, plate reader; AH1F fibroblasts, overnight; inhibition, % at 12.6 µM; 0.086% of 350,000 active;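 active means mean inhibition across replicates of 30% or more, regardless of how many single replicates reach that level; inconclusive means mean under 30% yet at least half of replicates reach 30%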
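Assay system: AH1F fibroblasts / Quantity: 10000 cells per well / Medium: DMEM plus 2% serum, read in PBS / Reagent: labelled fibronectin 24 nM / Dosing: single dose, pinned / Times: 1 h cell attachment, overnight exposure to compound and label / Signal: fluorescence, ex 485 nm, em 525 nm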
Each line names hits and unclear results; the compound was inactive in the other large screens; ! = not active in a repeat.

CCC(=O)N1CCC2(CC1)CN(Cc1ccccn1)[C@H](CO)c1[nH]c3cc(OC)ccc3c12	none (no result: CaV13 FRET inh, FN deposit inh)
C[C@H]1CN([C@@H](C)CO)C(=O)Cc2cc(NC(=O)NC3CCCCC3)ccc2O[C@@H]1CN(C)Cc1ccc(-c2ccccc2)cc1	DENV2 CPE rescue 31 (no result: CaV13 FRET inh, FN deposit inh)
CCCC(=O)Nc1ccc2c(c1)OC[C@@H](C)N(CCC(F)(F)F)C[C@H](C)[C@H](OC)CN(C)C2=O	none (no result: CaV13 FRET inh)
C[C@@H]1CN([C@H](C)CO)C(=O)c2cc(NC(=O)Cn3cnnn3)ccc2O[C@H]1CN(C)Cc1ccc(C(=O)Nc2ccccc2N)cc1	none (no result: CaV13 FRET inh)
COc1ccc(Cl)cc1-c1cc(C(=O)N[C@H](C)c2ccccc2)[nH]n1	DENV2 CPE rescue 74
Cc1ccc(S(=O)(=O)N2CC[C@@H]3[C@H]2c2cc(-c4ccc(C#N)cc4)ccc2N[C@@H]3CO)cc1	DENV2 CPE rescue 24 (no result: CaV13 FRET inh, CASP6 VEID inh)
COc1ccc2c3c(n(C)c2c1)[C@@H](CO)N(C)CC31CN(C(=O)NC(C)C)C1	XiGFP reactiv inconclusive (no result: CaV13 FRET inh, CASP6 VEID inh, FN deposit inh)
C[C@@H]1CN([C@H](C)CO)C(=O)c2cc(NS(C)(=O)=O)ccc2O[C@@H](C)CCCCO[C@H]1CN(C)S(=O)(=O)c1ccc(F)cc1	DENV2 CPE rescue 26.6 (no result: CaV13 FRET inh, FN deposit inh)
COCC(=O)N1CCCCN2[C@@H](CO)[C@@H](c3ccc(-c4ccc(C)cc4)cc3)[C@@H]2C1	DENV2 CPE rescue 65.7 (no result: CaV13 FRET inh, FN deposit inh)
COc1cc(/C=N/Nc2ccc(C(=O)O)cc2)ccc1O	CASP6 VEID inh 38.7
CC(C)c1cc(-c2cc(C(=O)NCc3ccccc3)on2)nc(NC2CCCC2)n1	DENV2 CPE rescue 22.0
COc1cccc(NC(=O)N(C)C[C@@H]2OCc3cn(nn3)CCCC(=O)N([C@H](C)CO)C[C@H]2C)c1	DENV2 CPE rescue 38!
CCC(SC1=NCCS1)C(=O)Nc1ccc(S(N)(=O)=O)cc1 (stereo not drawn)	DENV2 CPE rescue 26.0
CN1C(=O)c2cc(NC(=O)C3CC3)ccc2OC[C@@H]2O[C@@H](CC(=O)O)CC[C@H]21	none (no result: CaV13 FRET inh)
COCC(=O)N1CCC2(CC1)CN(Cc1ccc3c(c1)OCO3)[C@H](CO)c1c2c2ccc(OC)cc2n1C	none (no result: CaV13 FRET inh, FN deposit inh)
O=C(NCc1nc2ccccc2[nH]1)C1=C[C@@H](c2coc3ccccc3c2=O)C[C@@H](OCCCCO)O1	DENV2 CPE rescue 82 (no result: CaV13 FRET inh, XiGFP reactiv, FN deposit inh)
O=S(=O)(Cc1ccccc1)N1[C@@H]2CNC[C@H]1C2c1ccc(/C=C/c2ccccc2)cc1 (stereo partly drawn)	none (no result: CaV13 FRET inh, CASP6 VEID inh, DENV2 CPE rescue)
O=C1CCN(Cc2ccc(Br)cc2)CCN1CCO	DENV2 CPE rescue 29
O=C(c1ccco1)N(c1ccccn1)c1ccccn1	none (no result: XiGFP reactiv, CASP6 VEID inh, DENV2 CPE rescue)
CC(C)(O)c1cn([C@@H]2C[C@@H]3O[C@H](CO)CC[C@@H]3O[C@@H]2CCc2ccc(-c3cccnc3)cc2)nn1	none (no result: CaV13 FRET inh, XiGFP reactiv, FN deposit inh)
C[C@H]1CN([C@@H](C)CO)C(=O)c2c(c3ccccc3n2C)-c2ccccc2CO[C@H]1CN(C)Cc1cccnc1	none (no result: CaV13 FRET inh)
COc1ccc2c3c([nH]c2c1)[C@H](CO)N(Cc1ccc(Cl)cc1)CC31CN(Cc2nccs2)C1	none (no result: CaV13 FRET inh, FN deposit inh)
O=C1CN(S(=O)(=O)Cc2ccccc2)C[C@@H]2[C@H](c3ccc(C#CCC4CCCC4)cc3)[C@@H](CO)N12	none (no result: CaV13 FRET inh, FN deposit inh)
COCC(=O)N1C[C@@H](C)[C@@H](OC)CN(C)C(=O)c2cc(NC(=O)c3ccc(OC)cc3)ccc2OC[C@@H]1C	none (no result: CaV13 FRET inh)
OC(COC(c1ccc(Cl)cc1)c1ccc(Cl)cc1)CN1CCN(c2ccccn2)CC1 (stereo not drawn)	DENV2 CPE rescue 45.1
C[C@H](CO)N1C[C@H](C)[C@H](CN(C)C(=O)c2ccncc2)OCCCC[C@H](C)Oc2ccc(NC(=O)Cc3ccccc3)cc2C1=O	none (no result: CaV13 FRET inh)
Cc1ccc(S(=O)(=O)N[C@@H]2CC[C@H](CC(=O)NCc3ccc(Cl)c(Cl)c3)O[C@H]2CO)cc1	DENV2 CPE rescue 22 (no result: CaV13 FRET inh, FN deposit inh)
CCNC(=O)C[C@H]1C=C[C@H](NS(=O)(=O)c2ccc(F)cc2)[C@H](CO)O1	none (no result: CaV13 FRET inh)
